Measured values reported in article PMC4191608 (ACS Medicinal Chemistry Letters, 2014).

Key:
[1] = system: pooled human liver microsomes; test: EFV analogue metabolism by pooled human liver microsomes; format: in vitro ADME; conditions: 2 mg/mL HLM, 10 μM analogue, NADPH regenerating system, 60 min, uHPLC-MS/MS
Method in brief: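 Pooled human liver microsomes were incubated with test compound and an NADPH regenerating system. Oxidative products (monooxygenated or N-dealkylated) were profiled by uHPLC–MS/MS and assigned by m/z, retention time and fragment ions.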

CYP2B6 [2] = target: T1, CYP2B6 (Homo sapiens, UniProt P20813); test: Substrate depletion kinetics with CYP2B6; format: in vitro ADME
T1 sequence (P20813 1-491): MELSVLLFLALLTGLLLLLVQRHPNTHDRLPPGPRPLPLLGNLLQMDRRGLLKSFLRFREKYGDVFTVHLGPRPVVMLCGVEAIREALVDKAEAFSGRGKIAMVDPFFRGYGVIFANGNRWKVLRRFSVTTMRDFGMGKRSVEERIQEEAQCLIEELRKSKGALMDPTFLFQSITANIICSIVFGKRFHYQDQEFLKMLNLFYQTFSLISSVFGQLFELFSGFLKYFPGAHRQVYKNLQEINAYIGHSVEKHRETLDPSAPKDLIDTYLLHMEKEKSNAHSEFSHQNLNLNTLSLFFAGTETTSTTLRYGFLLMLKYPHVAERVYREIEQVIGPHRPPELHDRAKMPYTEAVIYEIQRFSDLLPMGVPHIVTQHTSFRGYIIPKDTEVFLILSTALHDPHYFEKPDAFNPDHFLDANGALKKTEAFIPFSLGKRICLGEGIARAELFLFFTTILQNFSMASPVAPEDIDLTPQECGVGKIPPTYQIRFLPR
Method in brief: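 cDNA-expressed CYP2B6 (insect microsomes, 10 nM) was incubated with substrate at 37 °C in 100 mM potassium phosphate. After NADPH regenerating system was added, aliquots at 0, 2, 5, 10, 20 and 30 min were quenched in equal-volume acetonitrile with fluorinated internal standard. Depletion was measured by uHPLC–MS/MS, giving Km, kdep max and Vmax. Mean ± SD, three replicate experiments in duplicate.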

CYP2B6 [3] = target: T1, CYP2B6; test: Inhibition of CYP2B6 bupropion hydroxylase activity; format: biochemical; conditions: 10 μM compound, 40 μM bupropion, CYP2B6 50 nM, 10 min, 37 °C
Method in brief: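 Enzyme was cDNA-expressed CYP2B6 in insect microsomes, incubated with bupropion and test compound in 100 mM potassium phosphate buffer. Hydroxybupropion was quantified by uHPLC–MS/MS and expressed as a percentage of a vehicle control (no test compound). Mean ± SD of three replicate experiments run in duplicate; significance was tested against vehicle.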

Metabolites detected from incubation with human liver microsomes [1]	SMILES	also measured
Monooxygenated metabolites	O=C1Nc2ccc(Cl)cc2[C@@](/C=C/C2CC2)(C(F)(F)F)O1 [analogue 3, (E)-Dihydroefavirenz]	fold decrease in Km between EFV and analogue (CYP2B6 [2]; relative to EFV): 2 fold
Monooxygenated metabolites	FC(F)(F)[C@@]1(C#CC2CC2)OCNc2ccc(Cl)cc21 [analogue 8, (4S)-6-Chloro-4-(2-cyclopropylethynyl)-1,4-dihydro-4-(trifluoromethyl)-2H-3,1-benzoxazine]	

The next lines start with the compound.

SMILES	Metabolites detected from incubation with human liver microsomes [1]	also measured
CCCC#CC1(C(F)(F)F)OC(=O)Nc2ccc(Cl)cc21 (racemic) [analogue 4, rac 6-Chloro-1,4-dihydro-4-(1-pentynyl)-4-(trifluoromethyl)-2H-3,1-benzoxazin-2-one]	Monooxygenated metabolites	fold increase in Km relative to EFV (CYP2B6 [2]): 2 fold
COc1ccc(C(=O)Nc2ccc(Cl)cc2C(O)(C#CC2CC2)C(F)(F)F)cc1 (racemic) [analogue 7, rac N-[4-Chloro-2-[3-cyclopropyl-1-hydroxy-1-(trifluoromethyl)-2-propynyl]phenyl]-4-methoxybenzamide]	No metabolites	inhibition of CYP2B6 hydroxybupropion formation (in words) (CYP2B6 [3]): unable to inhibit hydroxybupropion formation
O=C1Nc2ccc(Cl)cc2[C@@](C#CC2CC2)(C(F)(F)F)O1 [EFV, efavirenz, reference compound]		decrease in hydroxybupropion formation compared to vehicle control (CYP2B6 [3]): 93%
